Here are results for seven molecules from ChEMBL document CHEMBL4184225, “Discovery of selective 2,4-diaminoquinazoline toll-like receptor 7 (TLR 7) agonists” (Bioorg Med Chem Lett, 2018).

For data set [1], the target named is T1, Toll-like receptor 7 (Homo sapiens) (UniProt Q9NYK1).
T1 sequence (whole entry): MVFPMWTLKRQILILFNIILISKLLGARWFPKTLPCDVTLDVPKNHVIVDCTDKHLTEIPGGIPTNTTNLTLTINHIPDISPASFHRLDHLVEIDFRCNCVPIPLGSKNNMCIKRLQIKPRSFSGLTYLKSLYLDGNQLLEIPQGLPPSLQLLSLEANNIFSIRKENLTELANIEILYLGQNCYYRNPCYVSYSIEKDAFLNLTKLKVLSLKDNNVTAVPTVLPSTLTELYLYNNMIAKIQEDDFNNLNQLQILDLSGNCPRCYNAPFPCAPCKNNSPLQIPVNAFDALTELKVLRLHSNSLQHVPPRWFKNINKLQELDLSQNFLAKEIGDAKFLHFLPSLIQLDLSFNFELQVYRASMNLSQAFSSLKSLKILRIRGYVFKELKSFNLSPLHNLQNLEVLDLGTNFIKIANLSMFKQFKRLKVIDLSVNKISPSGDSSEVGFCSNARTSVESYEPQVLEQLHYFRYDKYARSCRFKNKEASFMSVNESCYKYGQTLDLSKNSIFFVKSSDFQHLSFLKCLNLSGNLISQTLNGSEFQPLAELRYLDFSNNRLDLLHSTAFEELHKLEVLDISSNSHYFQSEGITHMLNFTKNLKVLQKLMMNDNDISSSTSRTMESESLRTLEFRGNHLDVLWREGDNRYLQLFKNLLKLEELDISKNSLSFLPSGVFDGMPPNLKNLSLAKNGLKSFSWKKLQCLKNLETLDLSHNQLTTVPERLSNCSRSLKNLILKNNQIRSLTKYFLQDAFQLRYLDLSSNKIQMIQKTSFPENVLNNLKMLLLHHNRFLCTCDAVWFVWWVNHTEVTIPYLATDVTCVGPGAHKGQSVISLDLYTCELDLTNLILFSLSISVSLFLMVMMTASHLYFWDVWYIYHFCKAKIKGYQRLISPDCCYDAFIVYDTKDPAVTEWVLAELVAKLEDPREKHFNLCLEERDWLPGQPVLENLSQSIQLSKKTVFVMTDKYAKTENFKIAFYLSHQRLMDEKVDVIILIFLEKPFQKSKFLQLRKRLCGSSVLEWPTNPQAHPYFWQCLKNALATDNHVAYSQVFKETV
Nature of the data set: Agonist activity at TLR7 in human PBMC assessed as suppression of HCV replicon replication in human HuH7 luc/neo cells harboring RNA encoding bicistronic expression construct comprising wild type HCV type 1b NS3-NS5B regions exposed to conditioned media from compound treated PBMCs by luciferase reporter gene assay. The data set is classed as cell-based. Put shortly: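 PBMCs from buffy coats of at least two donors (Ficoll), in RPMI with 10% human AB serum, 2 x 10^5 cells/well, incubated overnight with compound. Supernatant transferred onto Huh7-luc/neo replicon cells plated the day before (2.2 x 10^3/well). Luciferase read after 24 h. EC50 is the concentration applied to PBMCs giving 50% luciferase reduction. Recombinant IFN-α2a standard.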

A short description of data set [2]: Cytotoxic activity against HEK293 cells assessed as reduction in cell viability incubated for 6 hrs. The data set is classed as cell-based. Particulars: human. In short, it runs like this:
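HEK293 cells transfected with the CMV-TLR7 construct alone, treated with a compound dilution series for 6 h at 37°C, 5% CO₂. Viability read by ATP luminescence. Reported as CC50.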

For another data set, the target named is T2, Toll-like receptor 8 (Homo sapiens, UniProt Q9NR97).
T2 sequence (Q9NR97 whole entry): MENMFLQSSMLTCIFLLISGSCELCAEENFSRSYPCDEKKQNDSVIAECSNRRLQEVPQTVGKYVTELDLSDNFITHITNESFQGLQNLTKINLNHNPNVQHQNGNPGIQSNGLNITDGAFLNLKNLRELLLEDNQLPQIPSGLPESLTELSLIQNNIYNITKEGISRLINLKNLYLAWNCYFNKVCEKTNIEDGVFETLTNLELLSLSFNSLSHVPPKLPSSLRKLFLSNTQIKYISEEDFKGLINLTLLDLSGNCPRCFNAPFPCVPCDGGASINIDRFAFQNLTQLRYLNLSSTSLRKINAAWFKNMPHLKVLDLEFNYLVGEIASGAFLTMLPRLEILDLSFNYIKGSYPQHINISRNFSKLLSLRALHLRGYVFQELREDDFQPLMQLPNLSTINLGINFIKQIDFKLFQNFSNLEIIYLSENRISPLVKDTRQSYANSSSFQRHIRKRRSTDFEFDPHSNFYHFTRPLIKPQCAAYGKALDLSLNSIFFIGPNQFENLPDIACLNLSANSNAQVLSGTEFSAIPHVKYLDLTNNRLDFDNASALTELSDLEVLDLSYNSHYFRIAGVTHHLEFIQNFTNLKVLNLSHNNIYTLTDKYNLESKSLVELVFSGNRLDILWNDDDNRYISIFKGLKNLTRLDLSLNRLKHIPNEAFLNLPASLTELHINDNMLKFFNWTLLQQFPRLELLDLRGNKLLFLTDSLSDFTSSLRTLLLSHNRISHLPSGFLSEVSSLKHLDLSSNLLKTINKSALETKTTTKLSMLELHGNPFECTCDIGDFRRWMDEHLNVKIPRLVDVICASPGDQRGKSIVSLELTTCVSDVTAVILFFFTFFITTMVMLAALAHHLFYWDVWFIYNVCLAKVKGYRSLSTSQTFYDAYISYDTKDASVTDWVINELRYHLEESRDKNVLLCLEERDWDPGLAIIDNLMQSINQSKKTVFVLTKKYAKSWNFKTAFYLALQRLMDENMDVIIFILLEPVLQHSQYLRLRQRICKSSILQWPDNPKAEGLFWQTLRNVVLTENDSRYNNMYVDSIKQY
Nature of the data set: Agonist activity at human TLR8 expressed in HEK293 cells assessed as induction of receptor activation incubated for 6 hrs by NF-kappaB-luciferase reporter gene assay. The data set is classed as cell-based. The note with it: hek293, 6 h. Put shortly:
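HEK293 cells transiently transfected overnight at 37°C with CMV-TLR8 plasmid (wild type or dLRR2 mutant) plus NFκB-luc reporter, then exposed to compound for 6 h at 37°C, 5% CO₂. Luciferase read-out. Quadruplicate dose-response. LEC is the concentration giving an effect at least two-fold above the assay SD, averaged over two or more independent experiments.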

Data set [3] can be described thus: Metabolic stability in mouse liver microsomes assessed as drug metabolism after 15 mins at 1 uM. It counts as ADME, microsome. The note with it: read-out: Drug metabolism. In short, it runs like this: (§1)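 Compound at 1µM incubated with liver microsomes of the stated species. Percent of compound metabolized after 15 min.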
Data set [4] can be described thus: Metabolic stability in human liver microsomes assessed as drug metabolism after 15 mins at 1 uM. Particulars: read-out: Drug metabolism. It counts as ADME, microsome. In short, it runs like this:
as §1

Data set [5] has as its target T1, Toll-like receptor 7 (Homo sapiens). As to the kind of experiment: Agonist activity at human TLR7 expressed in HEK293 cells assessed as induction of receptor activation incubated for 6 hrs by NF-kappaB-luciferase reporter gene assay. It counts as cell-based. In short, it runs like this:
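HEK293 cells transiently transfected overnight with CMV-TLR7 (wild type or dLRR2 mutant) plus NFκB-luc plasmids. Seeded at 1.67 x 10^5 cells/mL onto compound in 4% DMSO (stock), 6 h at 37°C, 5% CO2, luciferase readout. Quadruplicate dose-response. LEC is the concentration giving an effect at least two-fold above assay SD. Values averaged over independent experiments where repeated.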

The species named for a further data set is Homo sapiens. As to the kind of experiment: Selectivity index, ratio of MEC for agonist activity at human TLR8 expressed in HEK293 cells to MEC for agonist activity at human TLR7 expressed in HEK293 cells as. It counts as cell-based. In short, it runs like this:
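Ratio of TLR8 to TLR7 LEC from HEK293 NFκB-luciferase reporter assays. Cells were transiently transfected with TLR7 or TLR8 construct plus NFκB-luc and treated with compound for 6 h at 37°C. LEC is the lowest concentration with signal at least two-fold above the assay SD, from quadruplicate dose-response curves.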

For `CCCCNc1nc(N)nc2cccc(C)c12`, the MEC in data set [1] was 0.32 µM; on Toll-like receptor 8, 0.3 µM; in data set [5], 0.5 µM. In data set [2], the 50% cytotoxic concentration (CC50) at 6 h is greater than 25 µM. For the same molecule, the values for the metabolised at 0.25 h, 1 µM in data set [3] and in data set [4] were 100% and 96%, respectively.

Consider `CCCCOc1nc(N)c2c(n1)N(Cc1cccc(CN3CCCC3)c1)CC(=O)N2`, for which the Ratio in the data set listed under Homo sapiens was found to be 30.

Regarding `CCCCNc1nc(N)nc2cccc(OCCOC)c12`, the MEC was determined as 0.12 µM in data set [1], 0.2 µM on Toll-like receptor 8 and 0.1 µM in data set [5]. In data set [2], the CC50 at 6 h was greater than 25 µM. For the same molecule, the metabolised at 0.25 h, 1 µM was 98% in data set [3] and 59% in data set [4].

Regarding `CCCCNc1nc(N)nc2cccc(C(=O)N[C@@H](C)c3ccccc3OC)c12`, the figures for the MEC (in data set [1]; at Toll-like receptor 8; in data set [5]) were 0.14 µM, greater than 25 µM and 0.28 µM, respectively. Further, the CC50 at 6 h in data set [2] is greater than 25 µM. For the same molecule, the metabolised at 0.25 h, 1 µM in data set [3] and in data set [4] was 99% throughout.

For the molecule `CCCCNc1nc(N)nc2cccc(C(=O)N[C@@H](C)c3cccc(OC)c3)c12`, the MEC in data set [1] was 0.5 µM; on Toll-like receptor 8, greater than 25 µM; in data set [5], 0.37 µM. Besides, the CC50 at 6 h in data set [2] is greater than 25 µM. In addition, the metabolised at 0.25 h, 1 µM in data set [3] amounted to 96%; in data set [4], 97%.

With `CCCCNc1nc(N)nc2cccc(CCc3ccccc3)c12`, the MEC was determined as 0.27 µM in data set [1], 0.47 µM at Toll-like receptor 8 and 0.13 µM in data set [5]. For the same molecule, in data set [2], the cytotoxic concentration (CC50) at 6 h is greater than 25 µM. In addition, the metabolised at 0.25 h, 1 µM was 97% in data set [3] and 24% in data set [4].

Regarding `CCCCNc1nc(N)nc2cccc(OC)c12`, the values for the MEC (in data set [1]; on Toll-like receptor 8; in data set [5]) were 0.1 µM, 0.1 µM and 0.4 µM, respectively. The 50% cytotoxic concentration (CC50) at 6 h in data set [2] is greater than 25 µM. The metabolised at 0.25 h, 1 µM in data set [3] stood at 100%; in data set [4], 98%.
